Measured values from different studies.
Compare with care: the assays were run in different laboratories.
Target: Mitogen-activated protein kinase 11 (MAPK11, Homo sapiens, UniProt Q15759)

SMILES | test | setting | quantity | value
O=c1[nH]c2ccccc2n1C1CCN(Cc2ccc(-c3[nH]c4cc5ncnc5cc4nc3-c3ccccc3)cc2)CC1 | cell-free assay | 0.5 µM | remaining signal | 102%
Cn1cc(-c2cc(F)cc(N3CCn4c(cc5c4CCCC5)C3=O)c2CO)cc(Nc2ccc(N3CCN(C4COC4)CC3)cn2)c1=O | enzyme activity, inhibitor | 0.1 µM | inhibition | 11%
COc1ncccc1-c1cnn2ccc(N3CCN(C(=O)OC(C)C)CC3)nc12 | binding, competition with immobilised ligand | 1 µM | remaining binding | 89%
Cn1cncc1[C@@](O)(COc1ccc(C#N)cc1-c1ccc(OC(F)(F)F)cc1)c1ccc(C#N)cc1 | cell-free assay, competition with immobilised ligand | 1 µM | remaining binding | 96%
Cn1cc(-c2cccc(N3CCc4c(sc5c4CC(C)(C)C5)C3=O)c2CO)cc(Nc2ccncn2)c1=O | enzyme activity, inhibitor | 1 µM | inhibition | 6%
Cc1nn(C)cc1-c1nc2c(N3CCN(Cc4ccc(Cl)cc4)CC3)c(Cl)cnc2[nH]1 | binding, competition with immobilised ligand | 1 µM | remaining binding | 100%
CC(C)(C)c1cc(C=C(C#N)C#N)cc(Br)c1O | enzyme activity, inhibitor | 0.5 µM | remaining activity | 100%
Nc1ncc(-c2nc(N3CCOCC3)nc(N3CCOCC3)n2)c(C(F)F)n1 | binding, competition with immobilised ligand | 10 µM | remaining binding | 98%
